According to ChEMBL document CHEMBL4699522, “Androsamide, a Cyclic Tetrapeptide from a Marine Nocardiopsis sp., Suppresses Motility of Colorectal Cancer Cells” (J Nat Prod, 2020):
Active and inactive are the calls of the source. Non-standard residues stand in square brackets, D forms with d. Residues, ends and D or L forms follow the SMILES beside them. NMeTrp(4-OMe) = CN[C@@H](Cc1c[nH]c2cccc(OC)c12)C(=O)O; NMeM = CN[C@@H](CCSC)C(=O)O

Legend:
Caco-2 [1] = experiment: Inhibition of epithelial-mesenchymal transition in human Caco-2 cells assessed as decrease in Slug mRNA expression at 0.65 to 1.3 uM after 24 hrs by qRT-PCR analysis; format: functional, cell-based; settings: dose microM 0.65-1.3, time 24.0 hrs
How it was run: (§1)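 Caco2 treated 24 h at 0.65 or 1.3 μM. Total RNA isolated, and 1 μg reverse-transcribed. Quantified by SYBR green real-time PCR. Fold change derived from cycle-threshold values, normalized to GAPDH, and compared with DMSO-treated cells. Means ± SEM, n = 3.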

Caco-2 [2] = experiment: Inhibition of epithelial-mesenchymal transition in human Caco-2 cells assessed as decrease in Twist mRNA expression at 0.65 to 1.3 uM after 24 hrs by qRT-PCR analysis; format: functional, cell-based; settings: dose microM 0.65-1.3, time 24.0 hrs; how it was run: as §1
Caco-2 [3] = experiment: Inhibition of epithelial-mesenchymal transition in human Caco-2 cells assessed as decrease in Twist protein expression at 0.65 to 1.3 uM after 24 hrs by Western blot analysis; format: functional, cell-based; settings: dose microM 0.65-1.3, time 24.0 hrs
How it was run: (§2)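 2 × 10^5 Caco2 cells per well treated 24 h at nontoxic concentrations. Lysates separated by SDS-PAGE and probed with primary antibodies, then HRP-conjugated secondaries. Luminescence band densities normalized to α-tubulin and compared with DMSO-treated cells. Means ± SEM, n = 3.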

Caco-2 [4] = experiment: Cytotoxicity against human Caco-2 cells assessed as reduction in cell viability after 48 hrs by MTT assay; format: functional, cell-based
How it was run: (§3)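 MTT read-out. Cells seeded at (2-3) × 10^3/well, incubated 12 h, then exposed to 3.125–100 μM for 48 h, with MTT added for the final 4 h. Absorbance read at 540 nm. Viability is normalized to DMSO-treated cells. IC50 computed by statistical software. Means ± SEM, n = 3. AGS cells were grown in RPMI, Caco2 and HCT116 in DMEM, all with 10% FBS, at 37 °C and 5% CO2.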

Caco-2 [5] = experiment: Inhibition of epithelial-mesenchymal transition in human Caco-2 cells assessed as decrease in N-cadherin protein expression at 0.65 to 1.3 uM after 24 hrs by Western blot analysis; format: functional, cell-based; settings: dose microM 0.65-1.3, time 24.0 hrs; how it was run: as §2
Caco-2 [6] = experiment: Inhibition of epithelial-mesenchymal transition in human Caco-2 cells assessed as decrease in Snail mRNA expression at 0.65 to 1.3 uM after 24 hrs by qRT-PCR analysis; format: functional, cell-based; settings: dose microM 0.65-1.3, time 24.0 hrs; how it was run: as §1
AGS = experiment: Cytotoxicity against human AGS cells assessed as reduction in cell viability after 48 hrs by MTT assay; format: functional, cell-based; how it was run: as §3
Caco-2 [7] = experiment: Induction of apoptosis in human Caco-2 cells at 13 to 16 uM after 6 hrs by annexin V-FITC/propidium iodide staining based flow cytometric analysis; format: functional, cell-based; settings: dose microM 13-16, time 6.0 hrs
Caco-2 [8] = experiment: Inhibition of epithelial-mesenchymal transition in human Caco-2 cells assessed as decrease in Snail protein expression at 0.65 to 1.3 uM after 24 hrs by Western blot analysis; format: functional, cell-based; settings: dose microM 0.65-1.3, time 24.0 hrs; how it was run: as §2
HCT-116 [9] = experiment: Cytotoxicity against human HCT-116 cells assessed as reduction in cell viability after 48 hrs by MTT assay; format: functional, cell-based; how it was run: as §3
Caco-2 [10] = experiment: Inhibition of epithelial-mesenchymal transition in human Caco-2 cells assessed as increase in E-cadherin protein expression at 0.65 to 1.3 uM after 24 hrs by Western blot analysis; format: functional, cell-based; settings: dose microM 0.65-1.3, time 24.0 hrs; how it was run: as §2
Caco-2 [11] = experiment: Inhibition of epithelial-mesenchymal transition in human Caco-2 cells assessed as decrease in ZEB1 mRNA expression at 0.65 to 1.3 uM after 24 hrs by qRT-PCR analysis; format: functional, cell-based; settings: dose microM 0.65-1.3, time 24.0 hrs; how it was run: as §1
Caco-2 [12] = experiment: Inhibition of cell migration in human Caco-2 cells after 24 hrs by fluorescence microscope based Boyden-Chamber cell migration assay; format: functional; settings: dose microM 0.15-1.3, time 24.0 hrs
How it was run: (§4)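 Boyden chambers coated with 1% gelatin. Caco2 seeded at 2.5 × 10^6 cells/mL in 0.2% BSA medium; the lower chamber has 0.2% BSA medium with 10 μg/mL fibronectin. Exposed to 0.15, 0.65 or 1.3 μM for 24 h at 37 °C. Invaded cells fixed, Diff-Quick stained and counted in five random fields by fluorescence microscopy. Expressed relative to DMSO control; three replicates.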

Caco-2 [13] = experiment: Inhibition of epithelial-mesenchymal transition in human Caco-2 cells assessed as decrease in vimentin mRNA expression after 24 hrs by qRT-PCR analysis; format: functional, cell-based; settings: dose microM 0.65-1.3, time 24.0 hrs; how it was run: as §1
Caco-2 [14] = experiment: Inhibition of cell migration in human Caco-2 cells at 1.3 uM after 6 hrs by K1-Fluo RT fluorescence confocal microscope based transwell assay relative to control; format: functional
How it was run: (§5)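 Migration through uncoated Boyden chambers. (2.0-2.5) × 10^5 Caco2 cells seeded in medium with 0.2% BSA. The lower chamber holds 0.2% BSA medium plus 10 μg/mL fibronectin as chemoattractant. Treated at 0.15, 0.65 or 1.3 μM for 6 h at 37 °C. Migrated cells fixed, Diff-Quick stained and counted in five random fields by confocal microscopy. Expressed relative to DMSO control; triplicate.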

Caco-2 [15] = experiment: Inhibition of cell motility in human Caco-2 cells assessed as reduction in RAC2 mRNA expression at 0.65 to 1.3 uM by RT2 Profiler PCR Array; format: functional, cell-based; settings: dose microM 0.65-1.3
Caco-2 [16] = experiment: Inhibition of epithelial-mesenchymal transition in human Caco-2 cells assessed as decrease in ZEB2 mRNA expression at 0.65 to 1.3 uM after 24 hrs by qRT-PCR analysis; format: functional, cell-based; settings: dose microM 0.65-1.3, time 24.0 hrs; how it was run: as §1
Caco-2 [17] = experiment: Inhibition of epithelial-mesenchymal transition in human Caco-2 cells assessed as decrease in N-cadherin mRNA expression after 24 hrs by qRT-PCR analysis; format: functional, cell-based; settings: dose microM 0.65-1.3, time 24.0 hrs; how it was run: as §1
HCT-116 [18] = experiment: Induction of apoptosis in human HCT-116 cells at 21 to 26 uM after 6 hrs by annexin V-FITC/propidium iodide staining based flow cytometric analysis; format: functional, cell-based; settings: dose microM 21-26, time 6.0 hrs
Caco-2 [19] = experiment: Inhibition of cell motility in human Caco-2 cells assessed as reduction in CAPN1 mRNA expression at 0.65 to 1.3 uM by RT2 Profiler PCR Array; format: functional, cell-based; settings: dose microM 0.65-1.3
Caco-2 [20] = experiment: Inhibition of epithelial-mesenchymal transition in human Caco-2 cells assessed as increase in E-cadherin mRNA expression after 24 hrs by qRT-PCR analysis; format: functional, cell-based; settings: dose microM 0.65-1.3, time 24.0 hrs; how it was run: as §1
Caco-2 [21] = experiment: Inhibition of cell migration in human Caco-2 cells after 6 hrs by K1-Fluo RT fluorescence confocal microscope based transwell assay; format: functional; settings: dose microM 0.15-1.3, time 6.0 hrs; how it was run: as §5
Caco-2 [22] = experiment: Inhibition of cell migration in human Caco-2 cells at 1.3 uM after 24 hrs by fluorescence microscope based Boyden-Chamber cell migration assay relative to control; format: functional; how it was run: as §4

**Q.** CC[C@H](C)[C@@H]1NC(=O)[C@H]([C@@H](C)O)NC(=O)[C@H](Cc2c[nH]c3cccc(OC)c23)N(C)C(=O)[C@H](CCSC)N(C)C1=O (cyclo(I[NMeM][NMeTrp(4-OMe)]T)) was tested. Which inhibition (Caco-2 [1]) did it give?
**A.** Active

**Q.** And the inhibition (Caco-2 [2])?
**A.** Active

**Q.** And the inhibition (Caco-2 [3])?
**A.** Active

**Q.** And the Activity (Caco-2 [4])?
**A.** Dose-dependent effect

**Q.** What about the IC50 (Caco-2 [4]; Caco-2, 48 h) of the same molecule?
**A.** 13 µM

**Q.** And the inhibition (Caco-2 [5])?
**A.** Active

**Q.** What about the inhibition (Caco-2 [6]) of the same molecule?
**A.** Active

**Q.** And the Activity (AGS)?
**A.** Dose-dependent effect

**Q.** And the IC50 (AGS)?
**A.** 18 µM

**Q.** What about the Activity (Caco-2 [7]) of the same molecule?
**A.** Active

**Q.** And the inhibition (Caco-2 [8])?
**A.** Active

**Q.** And the Activity (HCT-116 [9])?
**A.** Dose-dependent effect

**Q.** And the IC50 (HCT-116 [9]; HCT-116, 48 h)?
**A.** 21 µM

**Q.** What about the inhibition (Caco-2 [10]) of the same molecule?
**A.** Active

**Q.** What about the inhibition (Caco-2 [11]) of the same molecule?
**A.** Active

**Q.** What about the inhibition (Caco-2 [12]) of the same molecule?
**A.** Dose-dependent effect

**Q.** And the inhibition (Caco-2 [13])?
**A.** Dose-dependent effect

**Q.** What about the inhibition at 1.3 µM (Caco-2 [14]) of the same molecule?
**A.** 50%

**Q.** And the inhibition (Caco-2 [15])?
**A.** Active

**Q.** And the inhibition (Caco-2 [16])?
**A.** Active

**Q.** What about the inhibition (Caco-2 [17]) of the same molecule?
**A.** Dose-dependent effect

**Q.** And the Activity (HCT-116 [18])?
**A.** Active

**Q.** What about the inhibition (Caco-2 [19]) of the same molecule?
**A.** Active

**Q.** And the inhibition (Caco-2 [20])?
**A.** Dose-dependent effect

**Q.** And the inhibition (Caco-2 [21])?
**A.** Dose-dependent effect

**Q.** What about the inhibition at 1.3 µM (Caco-2 [22]) of the same molecule?
**A.** 45%
